Here are results for 29 compounds from ChEMBL document CHEMBL2057092, “The SAR analysis of TRPV1 agonists with the α-methylated B-region” (Bioorg Med Chem Lett, 2012).

For assay [1], the target named is T1, Transient receptor potential cation channel subfamily V member 1 (Rattus norvegicus, UniProt O35433). Kind of assay: Agonist activity at rat TRPV1 expressed in CHO cells assessed as calcium uptake. The assay is classed as functional, cell-based. Put shortly: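 Functional agonism was read as 45Ca2+ uptake in CHO cells heterologously expressing rat TRPV1.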
T1 sequence (O35433 whole entry): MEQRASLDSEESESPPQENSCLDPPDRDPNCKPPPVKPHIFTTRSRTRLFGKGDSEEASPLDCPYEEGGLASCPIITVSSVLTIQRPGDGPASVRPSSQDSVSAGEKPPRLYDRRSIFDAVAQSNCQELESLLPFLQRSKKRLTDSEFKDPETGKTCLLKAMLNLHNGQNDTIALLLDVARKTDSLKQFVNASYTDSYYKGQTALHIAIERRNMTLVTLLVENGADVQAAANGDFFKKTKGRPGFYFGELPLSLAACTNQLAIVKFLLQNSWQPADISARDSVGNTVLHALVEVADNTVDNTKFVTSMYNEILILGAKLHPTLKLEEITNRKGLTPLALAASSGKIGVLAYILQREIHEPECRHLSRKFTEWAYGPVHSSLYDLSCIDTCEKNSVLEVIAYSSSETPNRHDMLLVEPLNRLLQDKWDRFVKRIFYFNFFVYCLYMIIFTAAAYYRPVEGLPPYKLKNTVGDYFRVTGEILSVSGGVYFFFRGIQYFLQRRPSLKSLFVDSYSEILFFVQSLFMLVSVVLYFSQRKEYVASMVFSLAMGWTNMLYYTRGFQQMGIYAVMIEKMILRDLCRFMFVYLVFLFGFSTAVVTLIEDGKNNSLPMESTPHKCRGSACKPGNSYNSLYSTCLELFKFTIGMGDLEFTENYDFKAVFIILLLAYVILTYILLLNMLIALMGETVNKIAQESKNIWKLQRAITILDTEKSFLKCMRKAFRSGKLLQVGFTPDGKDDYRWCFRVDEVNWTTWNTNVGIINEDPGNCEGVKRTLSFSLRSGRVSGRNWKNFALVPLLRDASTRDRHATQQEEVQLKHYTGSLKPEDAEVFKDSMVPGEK

Assay [2] addresses T1, Transient receptor potential cation channel subfamily V member 1. The assay is described as follows: Displacement of [3H]RTX from rat TRPV1 expressed in CHO cells. The assay is classed as cell-based.
For assay [3], the target named is Transient receptor potential cation channel subfamily V member 1 (Rattus norvegicus) (UniProt O35433). The assay is described as follows: Agonist activity at rat TRPV1 expressed in CHO cells assessed as calcium uptake at 300 nM relative to capsaicin. The assay is classed as functional, cell-based.
Chain of Transient receptor potential cation channel subfamily V member 1 (Rattus norvegicus) (O35433 whole entry): as above
Assay [4] shares this target. The assay is described as follows: Antagonist activity at rat TRPV1 expressed in CHO cells assessed as inhibition of calcium uptake at 30 uM. The assay is classed as functional, cell-based.

For `CCCCCCCCNC(=O)Cc1ccc(O)c(OC)c1`, in assay [1], the EC50 was 77 nM. The Ki in assay [2] was 848 nM.

Regarding `COc1cc(CC(=O)NCCCc2ccc(C)c(C)c2)ccc1OCCN` [DAVASAICIN], in assay [1], the EC50 was found to be 589 nM. In assay [2], this compound showed an inhibition constant (Ki) of 930 nM.

With `CCCCCCCCCNC(=O)Cc1ccc(O)c(OC)c1`, the EC50 in assay [1] was 61 nM. In addition, the Ki in assay [2] turned out to be 240 nM.

`COc1cc(C/N=C(\S)NCc2ccc(C(C)(C)C)cc2)ccc1OCCN`: the EC50 in assay [1] was 132 nM. This compound also showed an inhibitory constant (Ki) in assay [2] of 84 nM.

Take `CCCCCCCCCC(=O)NCc1ccc(O)c(OC)c1`: in assay [1], the EC50 came out at 83 nM. The affinity in assay [2] corresponds to a Ki of 864 nM.

Consider `CC(C)(C)c1ccc(CNC(=O)Cc2ccc(OCCN)c(Cl)c2)cc1`, for which, in assay [3], the Activity came to 36%. Besides, the inhibition in assay [4] was 56%. This compound also showed an inhibition constant Ki in assay [2] of 2470 nM.

In the case of `COc1cc(CC(=O)NCCCc2ccc(C)c(C)c2)ccc1O`, the EC50 in assay [1] is 41 nM. Further, the Ki in assay [2] worked out at 354 nM.

For the compound `CC(C(=O)NCc1ccc(C(C)(C)C)cc1)c1ccc(O)c(F)c1` (stereo unspecified), in assay [1], the concentration for a half-maximal effect (EC50) was 221 nM. Further, the inhibition in assay [4] was 20%. Besides, in assay [2], the Ki is 178 nM.

`COc1cc(C(C)NC(=S)NCc2ccc(C(C)(C)C)cc2)ccc1OCCN` (stereo unspecified): in assay [1], the EC50 came to 5800 nM. In assay [2], this compound yielded a Ki of 1430 nM.

As for `CC(C)(C)c1ccc(CNC(=O)Cc2ccc(O)c(F)c2)cc1`, the EC50 in assay [1] was 911 nM. In addition, in assay [4], the inhibition was determined as 30%. This compound also showed an inhibitory constant (Ki) in assay [2] of 808 nM.

In the case of `CC(C(=O)NCc1ccc(C(C)(C)C)cc1)c1ccc(OCCN)c(Cl)c1` (stereo unspecified), in assay [3], the Activity came out at 75%. The inhibition in assay [4] came to 38%. The Ki in assay [2] turned out to be 380 nM.

In the case of `CCCCCCCCNC(=O)C(C)c1ccc(O)c(OC)c1` (stereo unspecified), the EC50 in assay [1] was 130 nM. In addition, the affinity in assay [2] corresponds to a Ki of 744 nM.

For `CCCCCCCC/C=C\CCCCCCCC(=O)NCc1ccc(O)c(OC)c1` [OLVANIL], in assay [1], the concentration giving a half-maximal response (EC50) came to 202 nM. For the same compound, in assay [2], affinity was put at a Ki of 142 nM.

For `CC(C(=O)NCc1ccc(C(C)(C)C)cc1)c1ccc(OCCN)c(F)c1` (stereo unspecified), the Activity in assay [3] worked out at 91%. In addition, the Ki in assay [2] was 2160 nM.

On to `CCCCCCCCCNC(=O)C(C)c1ccc(O)c(OC)c1` (stereo unspecified), for which the concentration giving a half-maximal response (EC50) in assay [1] is 26.3 nM. In assay [2], this compound gave a Ki of 159 nM.

In the case of `COc1cc(CC(=O)NCc2ccc(C(C)(C)C)cc2)ccc1OCCN`, the concentration for a half-maximal effect (EC50) in assay [1] came to 358 nM. Moreover, the inhibition in assay [4] worked out at 12%. The inhibitory constant (Ki) in assay [2] was 1230 nM.

As for `CC(C)(C)c1ccc(CNC(=O)Cc2ccc(OCCN)c(F)c2)cc1`, the Activity in assay [3] was determined as 63%. The inhibition in assay [4] was 18%. This compound also came in with a Ki in assay [2] of 10100 nM.

Take `CCCCCCCC/C=C/CCCCCCCC(=O)NC(C)c1ccc(O)c(OC)c1` (stereo unspecified): the EC50 in assay [1] is 678 nM. The compound also registered a Ki in assay [2] of 226 nM.

Turning to `CC(C)(C)c1ccc(CNC(=O)Cc2ccc(O)c(Cl)c2)cc1`, in assay [1], the concentration giving a half-maximal response (EC50) was 206 nM. The affinity in assay [2] corresponds to a Ki of 132 nM.

For `COc1cc(CNC(=S)NCc2ccc(C(C)(C)C)cc2)ccc1O`, the EC50 in assay [1] was determined as 2.6 nM.

`CC(C(=O)NCc1ccc(C(C)(C)C)cc1)c1ccc(O)c(Cl)c1` (stereo unspecified): the Activity in assay [3] amounted to 77%. Also, in assay [4], the inhibition was found to be 9%. Moreover, in assay [2], the affinity, expressed as Ki, was 33.1 nM.

For the compound `CCCCCCCCCC(=O)NC(C)c1ccc(O)c(OC)c1` (stereo unspecified), the 50% effective concentration (EC50) in assay [1] was 1250 nM. For the same compound, the inhibition in assay [4] was found to be 28%. The same compound showed a Ki in assay [2] of 3300 nM.

Take `COc1cc(C(C)C(=O)NCc2ccc(C(C)(C)C)cc2)ccc1O` (stereo unspecified): the EC50 in assay [1] came to 24 nM. The inhibition in assay [4] was 15%. This compound returned a Ki in assay [2] of 308 nM.

In the case of `CCCCCCCCC(=O)NC(C)c1ccc(O)c(OC)c1` (stereo unspecified), the EC50 in assay [1] was determined as 1580 nM. Moreover, the Activity in assay [3] was 72%. Besides, the inhibition in assay [4] is 44%. In assay [2], this compound showed an inhibitory constant (Ki) of 4280 nM.

As for `COc1cc(C(C)C(=O)NCCCc2ccc(C)c(C)c2)ccc1O` (stereo unspecified), the EC50 in assay [1] is 21.3 nM. Also, the Ki in assay [2] was 177 nM.

Take `COc1cc(C(C)C(=O)NCc2ccc(C(C)(C)C)cc2)ccc1OCCN` (stereo unspecified): the concentration for a half-maximal effect (EC50) in assay [1] was 238 nM. Moreover, the inhibition in assay [4] came out at 16%. Also, affinity in assay [2] was put at a Ki of 504 nM.

`CCCCCCCCC(=O)NCc1ccc(O)c(OC)c1` [NONIVAMIDE]: the EC50 in assay [1] was 223 nM. For the same compound, the Ki in assay [2] was found to be 1220 nM.

Turning to `COc1cc(C(C)C(=O)NCCCc2ccc(C)c(C)c2)ccc1OCCN` (stereo unspecified), the EC50 in assay [1] is 404 nM. In addition, affinity in assay [2] was put at a Ki of 518 nM.

In the case of `COc1cc(C(C)NC(=S)NCc2ccc(C(C)(C)C)cc2)ccc1O` (stereo unspecified), the half-maximal effective concentration (EC50) in assay [1] was 380 nM. Moreover, in assay [3], the Activity was 70%. Further, the inhibition in assay [4] stood at 35%. This compound also yielded a Ki in assay [2] of 194 nM.
